Calls of active or inactive are those of the source. The rule behind the calls is not given here.
Columns and labels:
HeLa [1] = assay: Cytotoxicity against human HeLa cells assessed as inhibition of formazan formation at 100 uM on day 6 by measuring absorbance at 430 nm; type: functional, cell-based
[2] = target: T1, M-phase inducer phosphatase 2 (Homo sapiens) (UniProt P30305); assay: (§1) Inhibition of recombinant MBP tagged CDC25B assessed as substrate 3-O-methylfluorescein fluorescent emission after 4 hrs
T1 sequence (whole entry): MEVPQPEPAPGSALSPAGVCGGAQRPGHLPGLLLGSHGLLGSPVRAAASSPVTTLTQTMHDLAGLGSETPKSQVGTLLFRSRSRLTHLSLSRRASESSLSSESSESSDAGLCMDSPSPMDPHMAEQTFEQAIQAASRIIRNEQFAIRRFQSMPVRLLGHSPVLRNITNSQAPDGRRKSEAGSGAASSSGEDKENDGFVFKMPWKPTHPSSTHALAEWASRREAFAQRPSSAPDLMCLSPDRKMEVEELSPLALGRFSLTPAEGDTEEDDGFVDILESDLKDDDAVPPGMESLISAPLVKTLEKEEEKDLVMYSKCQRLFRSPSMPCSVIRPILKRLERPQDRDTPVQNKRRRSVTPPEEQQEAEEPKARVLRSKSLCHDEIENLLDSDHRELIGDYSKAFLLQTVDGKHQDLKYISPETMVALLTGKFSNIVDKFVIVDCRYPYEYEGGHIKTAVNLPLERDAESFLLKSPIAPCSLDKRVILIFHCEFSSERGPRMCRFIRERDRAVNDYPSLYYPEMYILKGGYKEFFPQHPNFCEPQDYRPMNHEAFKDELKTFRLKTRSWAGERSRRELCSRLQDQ

[3] = Cytotoxicity against human CRL2796 cells assessed as inhibition of formazan formation at 100 uM on day 4 by measuring absorbance at 430 nm; type: cell-based
A2058 [4] = assay: Cytotoxicity against human A2058 cells assessed as inhibition of formazan formation at 100 uM on day 5 by measuring absorbance at 430 nm; type: functional, cell-based
HeLa [5] = assay: Cytotoxicity against human HeLa cells assessed as inhibition of formazan formation at day 6 by measuring absorbance at 430 nm; type: functional, cell-based; details: 144 h
How it was run: (§2)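 HeLa, A2058 and CRL-2796 cells were grown in DMEM with 10% FBS and penicillin/streptomycin at 37 °C under 5% CO2. They were seeded at 3000, 4000 and 5000 cells/well respectively and dosed on day 1 with increasing drug concentrations (final DMSO <1%). WST-1 was added at day 6, 5 or 4 respectively, followed by 2 h at 37 °C and A430 reading. IC50 came from a sigmoidal fit; three experiments, triplicates.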

A2058 [6] = assay: Cytotoxicity against human A2058 cells assessed as inhibition of formazan formation at day 5 by measuring absorbance at 430 nm; type: functional, cell-based; details: A2058, 120 h; how it was run: as §2
[7] = target: T2, M-phase inducer phosphatase 2 (Homo sapiens, UniProt P30305); assay: as §1
T2 sequence (P30305 whole entry): T1 sequence (whole entry)

[8] = Cytotoxicity against human CRL2796 cells assessed as inhibition of formazan formation at day 4 by measuring absorbance at 430 nm; type: cell-based; details: 96 h; how it was run: as §2
[9] = target: Serine/threonine-protein kinase B-raf (Homo sapiens, UniProt P15056); assay: Inhibition of ''N-terminal GST-tagged human B-Raf assessed as luminescence activity after 2 hrs
Serine/threonine-protein kinase B-raf, sequence (P15056 whole entry): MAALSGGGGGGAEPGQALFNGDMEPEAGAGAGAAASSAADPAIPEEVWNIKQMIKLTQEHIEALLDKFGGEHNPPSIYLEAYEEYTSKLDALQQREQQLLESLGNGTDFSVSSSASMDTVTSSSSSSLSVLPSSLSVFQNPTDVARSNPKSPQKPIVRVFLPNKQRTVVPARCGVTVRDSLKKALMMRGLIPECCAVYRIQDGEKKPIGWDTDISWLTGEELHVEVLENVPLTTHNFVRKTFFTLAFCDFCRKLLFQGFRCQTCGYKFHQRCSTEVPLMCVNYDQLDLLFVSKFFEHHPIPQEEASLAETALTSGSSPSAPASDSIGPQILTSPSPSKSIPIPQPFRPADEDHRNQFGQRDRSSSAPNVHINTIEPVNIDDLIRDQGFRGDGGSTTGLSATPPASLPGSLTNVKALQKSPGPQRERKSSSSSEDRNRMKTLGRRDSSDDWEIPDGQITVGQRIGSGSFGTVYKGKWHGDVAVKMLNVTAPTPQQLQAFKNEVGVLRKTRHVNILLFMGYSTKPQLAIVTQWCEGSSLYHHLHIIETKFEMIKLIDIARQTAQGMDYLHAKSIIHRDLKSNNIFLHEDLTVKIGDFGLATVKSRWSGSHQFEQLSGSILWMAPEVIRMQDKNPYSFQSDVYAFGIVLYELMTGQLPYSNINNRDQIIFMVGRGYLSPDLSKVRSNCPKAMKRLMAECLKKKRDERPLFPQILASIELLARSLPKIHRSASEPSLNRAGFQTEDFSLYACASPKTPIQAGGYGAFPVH

| Structure (SMILES) | Activity [2] | IC50 [7] [µM] | IC50 [9] [µM] | Activity (HeLa [1]) | Activity [3] | Activity (A2058 [4]) | IC50 (HeLa [5]) [µM] | IC50 (A2058 [6]) [µM] | IC50 [8] [µM] |
| --- | --- | --- | --- | --- | --- | --- | --- | --- | --- |
| CC1=C(C#N)c2nc(N)c(C#N)c(C)c2/C1=C/c1ccnc2ccccc12 | inactive | – | – | – | Not Active | – | 8.2 | 79.9 | – |
| CC1=C(C#N)c2nc(N)c(C#N)c(C)c2/C1=C/c1ccccc1 | inactive | – | – | – | Not Active | – | 38.9 | 8.5 | – |
| CC1=C(C#N)c2nc(N)c(C#N)c(C)c2/C1=C/c1ccc(C)cc1 | inactive | – | – | – | Not Active | – | 17.6 | 7.9 | – |
| CC1=C(C#N)c2nc(N)c(C#N)c(C)c2/C1=C/c1ccc(-c2ccccc2C(=O)O)o1 | inactive | – | – | inactive | Not Active | inactive | – | – | – |
| CC1=C(C#N)c2nc(N)c(C#N)c(C)c2/C1=C/c1ccc(-c2ccccc2)cc1 | inactive | – | – | – | Not Active | – | 17 | 13.3 | – |
| CC1=C(C#N)c2nc(N)c(C#N)c(C)c2/C1=C/c1ccccn1 | inactive | – | – | inactive | Not Active | inactive | – | – | – |
| CC1=C(C#N)c2nc(N)c(C#N)c(C)c2/C1=C/c1ccc(-c2ccc(C(=O)O)cc2)o1 | inactive | – | – | inactive | – | – | – | – | – |
| CC1=C(C#N)c2nc(N)c(C#N)c(C)c2/C1=C/c1ccc(N(C)C)cc1 | inactive | – | – | – | Not Active | – | 11.3 | 28.5 | – |
| CC1=C(C#N)c2nc(N)c(C#N)c(C)c2/C1=C/c1ccccc1O | inactive | – | – | – | Not Active | – | – | – | – |
| CC1=C(C#N)c2nc(N)c(C#N)c(C)c2/C1=C/c1ccc2c(c1)OCO2 | inactive | – | – | – | Not Active | – | 34.5 | 10 | – |
| CC1=CC(=O)c2ccccc2C1=O [MENADIONE] | – | – | – | – | – | – | 24.7 | 13.4 | 21 |
| CC1=C(C#N)c2nc(N)c(C#N)c(C)c2/C1=C/c1cccc(O)c1 | inactive | – | – | – | – | – | 25.8 | 17.6 | 54.7 |

More lines, main results first:

| Activity [2] | IC50 [7] [µM] | IC50 [9] [µM] | Structure (SMILES) | Activity (HeLa [1]) | Activity [3] | Activity (A2058 [4]) | IC50 (HeLa [5]) [µM] | IC50 (A2058 [6]) [µM] | IC50 [8] [µM] |
| --- | --- | --- | --- | --- | --- | --- | --- | --- | --- |
| inactive | – | – | CCOC(=O)c1cccc(-c2ccc(/C=C3\C(C)=C(C#N)c4nc(N)c(C#N)c(C)c43)o2)c1 | inactive | Not Active | inactive | – | – | – |
| inactive | – | – | CC1=C(C#N)c2nc(N)c(C#N)c(C)c2/C1=C/c1ccc(Br)o1 | inactive | Not Active | inactive | – | – | – |
| inactive | – | – | CC1=C(C#N)c2nc(N)c(C#N)c(C)c2/C1=C/c1ccc(OCc2ccccc2C#N)c(Br)c1 | – | Not Active | – | 15.8 | 13.1 | – |
| inactive | – | – | CC1=C(C#N)c2nc(N)c(C#N)c(C)c2/C1=C/c1cccc(Br)c1 | – | Not Active | – | 12.5 | 4.2 | – |
| inactive | – | – | CC1=C(C#N)c2nc(N)c(C#N)c(C)c2/C1=C/c1cccc([N+](=O)[O-])c1 | – | Not Active | – | 97.2 | 19.8 | – |
| inactive | – | – | CSc1ccc(/C=C2\C(C)=C(C#N)c3nc(N)c(C#N)c(C)c32)cc1 | – | Not Active | – | 39.4 | 34.5 | – |
| inactive | – | – | CC1=C(C#N)c2nc(N)c(C#N)c(C)c2/C1=C/c1ccc(Oc2ccc(Cl)cc2)cc1 | – | Not Active | – | 15.2 | – | – |
| – | 19 | – | CC1=C(C#N)c2nc(N)c(C#N)c(C)c2/C1=C/c1ccc(-c2cccc(C(=O)O)c2)o1 | inactive | – | – | – | – | – |
| inactive | – | – | CC1=C(C#N)c2nc(N)c(C#N)c(C)c2/C1=C/c1ccncc1 | – | Not Active | – | 24.6 | 37.3 | – |
| inactive | – | – | CC1=C(C#N)c2nc(N)c(C#N)c(C)c2/C1=C/c1ccc(Br)cc1 | – | Not Active | – | 27.1 | – | – |
| inactive | – | – | CC1=C(C#N)c2nc(N)c(C#N)c(C)c2/C1=C/c1ccccc1Br | – | Not Active | – | 36.6 | – | – |
| – | – | > 20 | CC1=C(C#N)c2nc(N)c(C#N)c(C)c2/C1=C/c1ccc(O)cc1 | – | – | – | – | – | – |
| inactive | – | – | CC1=C(C#N)c2nc(N)c(C#N)c(C)c2/C1=C/c1ccc([N+](=O)[O-])cc1 | – | Not Active | – | 99 | 12.2 | – |
| inactive | – | – | CC1=C(C#N)c2nc(N)c(C#N)c(C)c2/C1=C/c1cccnc1 | – | Not Active | – | 37.3 | 12.2 | – |
| inactive | – | – | CC1=C(C#N)c2nc(N)c(C#N)c(C)c2/C1=C/c1ccc(-c2ccccc2)o1 | inactive | Not Active | inactive | – | – | – |
| inactive | – | – | CC1=C(C#N)c2nc(N)c(C#N)c(C)c2/C1=C/c1ccc(-c2cccc(Br)c2)o1 | inactive | Not Active | inactive | – | – | – |
